Converted amounts (≈) assume the structure as drawn.
Columns and labels:
Eremothecium coryli = assay: Antifungal activity against Nematospora coryli by serial dilution test; type: functional
Method in brief: (§1)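 Yeasts tested by serial dilution in YMG medium (glucose 1%, malt extract 1%, yeast extract 0.4%).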

Rhizomucor miehei = assay: Inhibition of conidial germination in Mucor miehei; type: functional
Method in brief: (§2)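 Conidia from 10-day-old cultures were pelleted (1000g, 10 min) and resuspended in distilled water. Each well held 0.5 × 10⁴ conidia in 0.2 mL distilled water and was incubated 16 h at 28 °C. Germinated conidia were counted under an inverted microscope: triplicates, 3 × 100 conidia. The value is the IC100, the concentration for complete germination inhibition.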

Candida albicans = assay: Antifungal activity against Candida albicans by serial dilution test; type: functional; method in brief: as §1
Pyricularia grisea = assay: Inhibition of conidial germination in Magnaporthe grisea; type: functional
Method in brief: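 M. grisea strain 70-15, grown on CM medium. Conidia were harvested from plates kept at 28 °C on a 16 h light/8 h dark cycle (24 °C in the dark). They were pelleted (1000g, 10 min) and resuspended in distilled water. Each well held 0.5 × 10⁴ conidia/0.2 mL water, 16 h at 28 °C. Germinated conidia were counted microscopically: triplicates, 3 × 100. Value given as IC100.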

Paecilomyces variotii = assay: Inhibition of conidial germination in Paecilomyces variotii; type: functional; method in brief: as §2
HeLa S3 = assay: Cytotoxicity against human HeLaS3 cells at 50 ug/ml; type: functional, cell-based
HepG2 = assay: Cytotoxicity against human HepG2 cells at 50 ug/ml; type: functional, cell-based
Escherichia coli = assay: Antibacterial activity against Escherichia coli K-12 by serial dilution test; type: functional
Method in brief: (§3)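 Serial broth dilution in nutrient broth.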

Bacillus subtilis = assay: Antibacterial activity against Bacillus subtilis ATCC 6633 by serial dilution test; type: functional; method in brief: as §3
Brevibacillus brevis = assay: Antibacterial activity against Bacillus brevis ATCC 9999 by serial dilution test; type: functional; method in brief: as §3
Botrytis cinerea = assay: Inhibition of conidial germination in Botrytis cinerea; type: functional; method in brief: as §2
Penicillium chrysogenum = assay: Inhibition of conidial germination in Penicillium notatum; type: functional; method in brief: as §2
Proteus vulgaris = assay: Antibacterial activity against Proteus vulgaris by serial dilution test; type: functional; method in brief: as §3
Phytophthora infestans = assay: Inhibition of conidial germination in Phytophthora infestans; type: functional; method in brief: as §2
Staphylococcus aureus = assay: Antibacterial activity against Staphylococcus aureus by serial dilution test; type: functional; method in brief: as §3
Saccharomyces cerevisiae = assay: Antifungal activity against Saccharomyces cerevisiae by serial dilution test; type: functional; method in brief: as §1
Pseudomonas fluorescens = assay: Antibacterial activity against Pseudomonas fluorescens by serial dilution test; type: functional; method in brief: as §3
[1] = system: Enterobacter cloacae subsp. dissolvens; assay: Antibacterial activity against Enterobacter dissolvens by serial dilution test; type: functional; method in brief: as §3
Micrococcus luteus = assay: Antibacterial activity against Micrococcus luteus by serial dilution test; type: functional; method in brief: as §3

| SMILES | MIC (Eremothecium coryli) | MIC (Rhizomucor miehei; Rhizomucor miehei) | MIC (Candida albicans) | IC100 (Pyricularia grisea) | IC100 (Paecilomyces variotii) | Activity (HeLa S3) | Activity (HepG2) | MIC (Escherichia coli) | MIC (Bacillus subtilis) | MIC (Brevibacillus brevis) | IC100 (Rhizomucor miehei) | IC100 (Botrytis cinerea) | IC100 (Penicillium chrysogenum) | MIC (Proteus vulgaris) | IC100 (Phytophthora infestans) | MIC (Staphylococcus aureus) | MIC (Saccharomyces cerevisiae) | MIC (Pseudomonas fluorescens) | MIC [1] | MIC (Micrococcus luteus) |
| --- | --- | --- | --- | --- | --- | --- | --- | --- | --- | --- | --- | --- | --- | --- | --- | --- | --- | --- | --- | --- |
| C[C@@H]1[C@H](O)[C@@H](C)/C=C/C=C/C=C/C=C/C=C/C=C/C=C/[C@H](O[C@@H]2O[C@H](C)[C@@H](O)[C@H](N)[C@@H]2O)C[C@@H]2O[C@](O)(C[C@@H](O)C[C@@H](O)[C@H](O)CC[C@@H](O)C[C@@H](O)CC(=O)O[C@H]1C)C[C@H](O)[C@H]2C(=O)O [AMPHOTERICIN B] | 15 µg/mL (≈ 16.2 µM) | 5 µg/mL (≈ 5.41 µM) | 10 µg/mL (≈ 10.8 µM) | – | – | – | – | – | – | – | – | – | – | – | – | – | – | – | – | – |
| COC(=O)C1(O)C(=O)C(C)=COc2oc3cccc(O)c3c(=O)c21 (stereo not drawn) [XANTHEPINONE] | 10 µg/mL (≈ 30.1 µM) | – | 50 µg/mL (≈ 150 µM) | 2 µg/mL | 50 µg/mL | Not toxic | Not toxic | > 50 µg/mL | > 50 µg/mL | > 50 µg/mL | 25 µg/mL | 10 µg/mL | 25 µg/mL | 50 µg/mL (≈ 150 µM) | 5 µg/mL | 50 µg/mL (≈ 150 µM) | 25 µg/mL (≈ 75.2 µM) | > 50 µg/mL | > 50 µg/mL | > 50 µg/mL |
| CN[C@@H]1[C@H](O[C@H]2[C@H](O[C@H]3[C@H](O)[C@@H](O)[C@H](N=C(N)N)[C@@H](O)[C@@H]3N=C(N)N)O[C@@H](C)[C@]2(O)C=O)O[C@@H](CO)[C@H](O)[C@H]1O.CN[C@@H]1[C@H](O[C@H]2[C@H](O[C@H]3[C@H](O)[C@@H](O)[C@H](N=C(N)N)[C@@H](O)[C@@H]3N=C(N)N)O[C@@H](C)[C@]2(O)C=O)O[C@@H](CO)[C@H](O)[C@H]1O.O=S(=O)(O)O.O=S(=O)(O)O.O=S(=O)(O)O [STREPTOMYCIN SULFATE] | – | – | – | – | – | – | – | – | – | – | – | – | – | 5 µg/mL | – | – | – | – | – | – |
